# From ChEMBL document CHEMBL2062465, “Sesquiterpenoids from Incarvillea arguta: absolute configuration and biological evaluation” (J Nat Prod, 2012)
# Active and inactive are the calls of the source. The calls are words filed in the database; no cut-off is given here. Peptide text beside a SMILES is read from it. * marks the point of attachment. Cbz = O=C(OCc1ccccc1)*
# System: HL-60
# Experiment: Cytotoxicity against human HL60 cells after 48 hrs by MTT assay
# Format: functional, cell-based
# Conditions: HL-60, 48 h
# Procedure, shortened: (§1)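 MTT viability assay on human tumour lines. Adherent cells were seeded and allowed to attach 12 h before drug addition. Suspension cells were seeded immediately before dosing at (1−2) × 10^5 cells/mL. Cells were exposed to a range of concentrations for 48 h. Cisplatin and taxol were positive controls. IC50 values were calculated from viability.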
row,SMILES,IC50
1,C=C(CO)[C@@H]1CC(=O)C2=CCC[C@H](C)[C@@]2(C)C1 [ARGUTOSINE B],15.2 µM
2,C[C@H]1CCC=C2C(=O)C=C([C@]3(CO)CC[C@@](O)(CO)C4=C3C(=O)C3=CCC[C@H](C)[C@@]3(C)C4)C[C@@]21C [DIINCARVILONE A],> 40 µM
3,C[C@H]1CCC=C2C(=O)C=C([C@]3(CO)CC[C@](O)(CO)C4=C3C(=O)C3=CCC[C@H](C)[C@@]3(C)C4)C[C@@]21C [DIINCARVILONE B],> 40 µM
4,C[C@H]1CCC=C2C(=O)C=C([C@]3(CO)CC[C@@H](CO)C4=C3C(=O)C3=CCC[C@H](C)[C@@]3(C)C4)C[C@@]21C [DIINCARVILONE C],> 40 µM
5,C[C@H]1CCC=C2C(=O)C=C([C@]3(CO)CCC(=O)C4=C3C(=O)C3=CCC[C@H](C)[C@@]3(C)C4)C[C@@]21C [DIINCARVILONE D],> 40 µM
6,C[C@H](CO)C1=CC(=O)C2=CCC[C@H](C)[C@@]2(C)C1 [INCARVILONE A],> 40 µM

# System: SMMC-7721
# Experiment: Cytotoxicity against human SMMC7721 cells after 48 hrs by MTT assay
# Format: functional, cell-based
# Conditions: SMMC-7721, 48 h
# Procedure, shortened: as §1
row,SMILES,IC50
1,C=C(CO)[C@@H]1CC(=O)C2=CCC[C@H](C)[C@@]2(C)C1 [ARGUTOSINE B],34.1 µM
2,C[C@H]1CCC=C2C(=O)C=C([C@]3(CO)CC[C@@](O)(CO)C4=C3C(=O)C3=CCC[C@H](C)[C@@]3(C)C4)C[C@@]21C [DIINCARVILONE A],> 40 µM
3,C[C@H]1CCC=C2C(=O)C=C([C@]3(CO)CC[C@](O)(CO)C4=C3C(=O)C3=CCC[C@H](C)[C@@]3(C)C4)C[C@@]21C [DIINCARVILONE B],> 40 µM
4,C[C@H]1CCC=C2C(=O)C=C([C@]3(CO)CC[C@@H](CO)C4=C3C(=O)C3=CCC[C@H](C)[C@@]3(C)C4)C[C@@]21C [DIINCARVILONE C],> 40 µM
5,C[C@H]1CCC=C2C(=O)C=C([C@]3(CO)CCC(=O)C4=C3C(=O)C3=CCC[C@H](C)[C@@]3(C)C4)C[C@@]21C [DIINCARVILONE D],> 40 µM
6,C[C@H](CO)C1=CC(=O)C2=CCC[C@H](C)[C@@]2(C)C1 [INCARVILONE A],> 40 µM

# System: RAW264.7
# Experiment: Antiinflammatory activity in mouse RAW264.7 cells assessed as inhibition of LPS-stimulated NO production after 18 hrs by Griess reagent method
# Format: functional, cell-based
# Conditions: RAW264.7, 18 h
# Procedure, shortened: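 NO release measured in LPS-stimulated RAW264.7 macrophages. DMSO wells were included, and MG-132 (proteasome inhibitor) served as positive control. Cell viability was checked by MTT in each experiment. IC50 was derived.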
row,IC50,SMILES
1,5.7 µM,C=C(CO)[C@@H]1CC(=O)C2=CCC[C@H](C)[C@@]2(C)C1 [ARGUTOSINE B]
2,0.08 µM,CC(C)C[C@@H](C=O)NC(=O)[C@H](CC(C)C)NC(=O)[C@H](CC(C)C)NC(=O)OCc1ccccc1 [MG-132] (Cbz-Leu-Leu-Leu-aldehyde)

# System: A549
# Experiment: Induction of intracellular calcium influx in human A549 cells at 10 uM after 12 hrs by fluorescence analysis
# Format: functional, cell-based
# Conditions: not given
# Procedure, shortened: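 A549 cells were seeded at 0.5 × 10^4 cells/well and grown 12 h. They were loaded with Fluo-4 AM for 30 min, then washed three times with HBSS. Compounds were tested at 10 μM in Ca2+-containing HBSS. Intracellular calcium was imaged and analysed on an automated cell-based fluorescence-imaging system.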
row,SMILES,Activity
1,C[C@H]1CCC=C2C(=O)C=C([C@]3(CO)CC[C@@](O)(CO)C4=C3C(=O)C3=CCC[C@H](C)[C@@]3(C)C4)C[C@@]21C [DIINCARVILONE A],Active
2,C[C@H]1CCC=C2C(=O)C=C([C@]3(CO)CC[C@](O)(CO)C4=C3C(=O)C3=CCC[C@H](C)[C@@]3(C)C4)C[C@@]21C [DIINCARVILONE B],Active
3,C[C@H]1CCC=C2C(=O)C=C([C@]3(CO)CCC(=O)C4=C3C(=O)C3=CCC[C@H](C)[C@@]3(C)C4)C[C@@]21C [DIINCARVILONE D],Active

# System: RAW264.7
# Experiment: Cytotoxicity against mouse RAW264.7 cells at 0.04 to 25 uM by MTT assay
# Format: cell-based
# Conditions: raw264.7, 25 µM
# Procedure, shortened: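 Viability of RAW264.7 macrophages was checked by MTT alongside each NO-production experiment, at 0.04, 0.2, 1, 5 and 25 μM.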
row,SMILES,Activity
1,C=C(CO)[C@@H]1CC(=O)C2=CCC[C@H](C)[C@@]2(C)C1 [ARGUTOSINE B],Non-toxic

# System: SW480
# Experiment: Cytotoxicity against human SW480 cells after 48 hrs by MTT assay
# Format: functional, cell-based
# Conditions: SW480, 48 h
# Procedure, shortened: as §1
row,SMILES,IC50
1,C=C(CO)[C@@H]1CC(=O)C2=CCC[C@H](C)[C@@]2(C)C1 [ARGUTOSINE B],15.6 µM
2,C[C@H]1CCC=C2C(=O)C=C([C@]3(CO)CC[C@@](O)(CO)C4=C3C(=O)C3=CCC[C@H](C)[C@@]3(C)C4)C[C@@]21C [DIINCARVILONE A],> 40 µM
3,C[C@H]1CCC=C2C(=O)C=C([C@]3(CO)CC[C@](O)(CO)C4=C3C(=O)C3=CCC[C@H](C)[C@@]3(C)C4)C[C@@]21C [DIINCARVILONE B],> 40 µM
4,C[C@H]1CCC=C2C(=O)C=C([C@]3(CO)CC[C@@H](CO)C4=C3C(=O)C3=CCC[C@H](C)[C@@]3(C)C4)C[C@@]21C [DIINCARVILONE C],> 40 µM
5,C[C@H]1CCC=C2C(=O)C=C([C@]3(CO)CCC(=O)C4=C3C(=O)C3=CCC[C@H](C)[C@@]3(C)C4)C[C@@]21C [DIINCARVILONE D],> 40 µM
6,C[C@H](CO)C1=CC(=O)C2=CCC[C@H](C)[C@@]2(C)C1 [INCARVILONE A],> 40 µM

# System: MCF7
# Experiment: Cytotoxicity against human MCF7 cells after 48 hrs by MTT assay
# Format: functional, cell-based
# Conditions: MCF7, 48 h
# Procedure, shortened: as §1
row,SMILES,IC50
1,C=C(CO)[C@@H]1CC(=O)C2=CCC[C@H](C)[C@@]2(C)C1 [ARGUTOSINE B],13.5 µM
2,C[C@H]1CCC=C2C(=O)C=C([C@]3(CO)CC[C@@](O)(CO)C4=C3C(=O)C3=CCC[C@H](C)[C@@]3(C)C4)C[C@@]21C [DIINCARVILONE A],> 40 µM
3,C[C@H]1CCC=C2C(=O)C=C([C@]3(CO)CC[C@](O)(CO)C4=C3C(=O)C3=CCC[C@H](C)[C@@]3(C)C4)C[C@@]21C [DIINCARVILONE B],> 40 µM
4,C[C@H]1CCC=C2C(=O)C=C([C@]3(CO)CC[C@@H](CO)C4=C3C(=O)C3=CCC[C@H](C)[C@@]3(C)C4)C[C@@]21C [DIINCARVILONE C],> 40 µM
5,C[C@H]1CCC=C2C(=O)C=C([C@]3(CO)CCC(=O)C4=C3C(=O)C3=CCC[C@H](C)[C@@]3(C)C4)C[C@@]21C [DIINCARVILONE D],> 40 µM
6,C[C@H](CO)C1=CC(=O)C2=CCC[C@H](C)[C@@]2(C)C1 [INCARVILONE A],> 40 µM
